TbMetRS inhib: blocks T. brucei methionyl-tRNA synthetase activity; 360,000 tested, 0.4% active; purified T. brucei MetRS, ATP depletion, Kinase-Glo luminescence; inhibition, % at 11.9 µM; AID 624268;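 active = inhibition above a per-plate cutoff of the control wells' mean inhibition plus 3 SD, cut at about 5.5% in these data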;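 note: 0% = DMSO wells median and 100% = median of wells with control inhibitor compound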
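Test system: purified T. brucei MetRS enzyme. Also added: ATP, methionine and E. coli bulk tRNA substrates. Compound: 11.9 µM single point. Schedule: 15 min enzyme-compound preincubation, 2 h reaction, 10 min detection, 25 °C. Signal: luciferase luminescence of residual ATP, Kinase-Glo. Evaluation: percent inhibition versus plate control medians. Controls: DMSO wells, low control.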
Rpn11 inh: blocks the human proteasome subunit Rpn11; O00487; human 26S proteasome, Ub4-pepOG fluorescence polarization; 20S core pre-blocked with epoxomicin; inhibition, % at 20 µM; 360,000 tested, 0.59% active; AID 588493;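 active = inhibition at 20 µM, scaled to each plate's controls, above about 33%, limit read from the data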
HNF4A DNA FP: change in binding of human HNF4 alpha to DNA; HNF4a-FITC DNA binding, fluorescence polarization, 1 h; activity change, % at 10 µM; 360,000 tested, 0.3% active; AID 1224865; in the data active = activity change above about 30%, passing the limit was not always enough
Neddyl block: cullin neddylation inhibition; 360,000 tested, 0.58% active; inhibition, % at 25 µM; P61081+Q13564; AID 651699; TR-FRET cullin neddylation, biochemical; in the data active = inhibition above about 36%
PREPL inh: inhibits the human prolyl oligopeptidase-like enzyme; AID 2751; inhibition, % at 5.96 µM; recombinant PREPL, fluorescence polarization activity-based probe; 320,000 tested, 0.68% active;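 note: 0% = enzyme with DMSO and 100% = wells lacking enzyme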
CSN inh: inhibitors of human CSN-mediated cullin deneddylation; Purified CSN, SCF-Nedd8-OG deneddylation, fluorescence polarization; 360,000 tested, 0.38% active; Q92905; AID 651999; inhibition, % at 12.5 µM;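 active = pattern-corrected inhibition above about 35%, with an unprinted fluorescence ratio check between 0.5 and 1.5, limit read from the data, passing the limit was not always enough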;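 note: 0% = enzyme with substrate and 100% = substrate without enzyme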
Target sequence (Q92905 whole entry, looked up, one chain of several): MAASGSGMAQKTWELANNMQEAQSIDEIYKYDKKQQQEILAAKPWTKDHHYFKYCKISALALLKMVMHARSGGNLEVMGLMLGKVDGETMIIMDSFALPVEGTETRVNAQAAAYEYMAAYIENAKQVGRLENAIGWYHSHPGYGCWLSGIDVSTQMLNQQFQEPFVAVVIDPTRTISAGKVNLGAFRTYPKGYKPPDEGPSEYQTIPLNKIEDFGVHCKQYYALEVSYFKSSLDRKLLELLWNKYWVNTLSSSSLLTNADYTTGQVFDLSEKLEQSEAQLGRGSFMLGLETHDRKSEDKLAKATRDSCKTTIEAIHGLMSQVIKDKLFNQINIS
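Assay system: purified human Csn5 enzyme expressed in HEK293T cells; measure: % inhibition; also added: SCFSkp2-Nedd8OG substrate at 10 nM final; technique: fluorescence polarization; times: reaction 90 min, room temperature; medium: Tris buffer pH 7.5, NaCl, DTT, Tween-20, trehalose, ovalbumin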
PREPL confirm: confirmation of human PREPL enzyme inhibitors; shares compounds with PREPL inh; recombinant PREPL, fluorescence polarization activity probe; inhibition, % at 5.96 µM; 2,000 tested, 67% active; AID 2803;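 note: 0% = protein with DMSO and 100% = wells lacking protein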
An asterisk follows results filed as active; ! = not confirmed by another sample. Only some compounds are listed: those with a hit (about 2.4% of all), similar ones and a draw of the others. Cut-off read from the data, not from the text of the source, unless noted: active = inhibition above about 43%; inactive = the rest.

Screening CC1(C)N=C(N)N=C(N)N1c1ccc(Oc2ccc(Cl)cc2)c(Cl)c1 returned TbMetRS inhib 1, Rpn11 inh 3, HNF4A DNA FP 4, Neddyl block 1, PREPL inh 55*, CSN inh -4 and PREPL confirm 52*.
Screening O=C(NC1CCCCC1)C1c2ccccc2OCC(=O)N1CC(F)(F)F (centres undefined) returned TbMetRS inhib 0, HNF4A DNA FP 2, Neddyl block 2 and CSN inh -3.
`COc1cc(/C=C/[N+](=O)[O-])ccc1OC(=O)/C=C/c1ccc(F)cc1` gave TbMetRS inhib -1, Rpn11 inh -7, HNF4A DNA FP 0, Neddyl block 5, PREPL inh 47*, CSN inh 1 and PREPL confirm 46*.
`CCOC(=O)[C@]12CCC=C1N(Cc1ccccc1)C(=O)[C@H](CC(=O)N1CCOCC1)C2` gave TbMetRS inhib -1, HNF4A DNA FP 2, Neddyl block 1 and CSN inh 0.
For COC(=O)C(=Cc1ccc(-c2ccsc2C(=O)OC)o1)C(=O)OC the results were TbMetRS inhib 0, Rpn11 inh 4, HNF4A DNA FP 1, PREPL inh 4 and CSN inh 4.
O=C(CCc1nnc2n(CCc3ccccc3)c(=O)c3ccccc3n12)NCCCN1CCCCC1 was read as TbMetRS inhib 0, Rpn11 inh 1, HNF4A DNA FP 2, Neddyl block 36, PREPL inh 33 and CSN inh -4.
`O=C1NC(Cc2c[nH]c3ccccc23)C(=O)N1Cc1ccc(CN2C(=O)NC(Cc3c[nH]c4ccccc34)C2=O)cc1` (centres undefined) gave TbMetRS inhib 5, Rpn11 inh 5, HNF4A DNA FP 0, Neddyl block 1, PREPL inh 76*, CSN inh 11 and PREPL confirm 57*.
Screening CCCc1nc2c3ccccc3ccn2c1Cc1cccc(Cl)c1 returned TbMetRS inhib 0, Rpn11 inh 14, HNF4A DNA FP 7, Neddyl block 27 and CSN inh 8.
`Cc1c(CN2CCN(CC(C)C)C(CCO)C2)[nH]c2ccc(Cl)cc12` (centres undefined) gave TbMetRS inhib 1, Rpn11 inh -1, HNF4A DNA FP 2, Neddyl block 2, PREPL inh 46*, CSN inh -1 and PREPL confirm 44*.
For O=C(N/N=C/c1ccc2c(c1)OCO2)c1cc(-c2ccc(F)cc2)nc2ccccc12 the results were TbMetRS inhib -1, Rpn11 inh 7, HNF4A DNA FP 3, PREPL inh -15 and CSN inh 0.
For Cn1c(SCc2ccc(Br)cc2)nc2c(c1=O)SCC2 the results were TbMetRS inhib 0, Rpn11 inh 2, HNF4A DNA FP -1, Neddyl block -2, PREPL inh 47*, CSN inh -3 and PREPL confirm 42.
COc1ccc(Cn2c(=S)[nH]c3cc(C(=O)N4CCN(c5ccccc5)CC4)ccc3c2=O)cc1 was read as TbMetRS inhib 0, Rpn11 inh -4, HNF4A DNA FP -2, Neddyl block -64, PREPL inh -6 and CSN inh 0.
Screening O=C(c1ccco1)N1CCN(c2ccc(Cl)cc2)CC1 returned TbMetRS inhib 0, Rpn11 inh 5, HNF4A DNA FP 1, Neddyl block 2, PREPL inh 23 and CSN inh 0.
For C[C@@H](CN1CCC[C@H]1CN1C(N)=NC[C@@H]1Cc1ccccc1)N1C[C@@H](Cc2ccccc2)N(CCc2ccc(Cl)c(Cl)c2)C1=N the results were TbMetRS inhib 0, Rpn11 inh -25, HNF4A DNA FP 9, Neddyl block -13, PREPL inh 46*, CSN inh 4 and PREPL confirm 38.
CC1=Nc2nc(N3CCCCCC3)c(C#N)c3c4c(nc(c23)N1)N(c1ccc2ccccc2c1)C(=O)C4 was read as TbMetRS inhib 0, Rpn11 inh 18, HNF4A DNA FP 0, Neddyl block 29, PREPL inh 63*, CSN inh 8 and PREPL confirm 61*.
Cc1cccc(OCC(=O)Nc2ccc(N3CCN(C(=O)c4ccco4)CC3)cc2)c1 was read as TbMetRS inhib -1, Rpn11 inh -3, HNF4A DNA FP -3, Neddyl block 7, PREPL inh 55*, CSN inh 5 and PREPL confirm 50*.
`COc1cc(/C=C2\CC/C(=C\c3cc(OC)c(OC)c(OC)c3)C2=O)cc(OC)c1OC` gave TbMetRS inhib -1, Rpn11 inh 12, HNF4A DNA FP 0, Neddyl block 3, PREPL inh 9 and CSN inh 8.
C=CCC[C@@H](Cc1ccc(F)cc1)C(=O)OC[C@@H]1CCCN1C(=O)[C@H](CC=C)CC(=O)N[C@H](CO)Cc1ccccc1 was read as TbMetRS inhib 0, Rpn11 inh -2, HNF4A DNA FP 9, Neddyl block -26, PREPL inh 44*, CSN inh -4 and PREPL confirm 27.
Screening CSc1ccc(C=NNc2ccc(S(=O)(=O)Nc3ccccc3C(=O)O)cc2[N+](=O)[O-])cc1 returned TbMetRS inhib 0, Rpn11 inh -13, HNF4A DNA FP -64, Neddyl block -19, PREPL inh 43 and CSN inh 15.
Cc1ccc(S(=O)(=O)NCC(=O)OCC(=O)N(CCC#N)c2ccccc2)cc1 was read as TbMetRS inhib 0, Rpn11 inh -4, HNF4A DNA FP 0, Neddyl block -7, PREPL inh 47*, CSN inh -8 and PREPL confirm 38.
Screening COc1ccc(CC(=O)N2CCN(S(=O)(=O)c3cc(Cl)ccc3Cl)CC2)cc1 returned TbMetRS inhib 0, Rpn11 inh -4, HNF4A DNA FP -1, Neddyl block -14, PREPL inh 79*, CSN inh 2 and PREPL confirm 18.
For CSc1ccc(CN2CCC2(C)C(=O)Nc2cnc3ccccc3c2)cc1 (centres undefined) the results were TbMetRS inhib 0, Rpn11 inh -4, HNF4A DNA FP 2, Neddyl block -17 and CSN inh 1.
For Cc1ccc(-c2ccccc2NC(=O)CS(=O)CC(=O)Nc2ccc(C)c(Cl)c2)o1 (centres undefined) the results were TbMetRS inhib 0, Rpn11 inh -12, HNF4A DNA FP -4, Neddyl block -29, PREPL inh 60*, CSN inh 0 and PREPL confirm 5.
Screening CCn1c2ccccc2c2cc(/C=N/NC(=O)c3ccccc3C)ccc21 returned TbMetRS inhib 0, Rpn11 inh 1, HNF4A DNA FP -2, PREPL inh 10 and CSN inh 0.

Screening data from PubChem BioAssay.
